According to ChEMBL document CHEMBL1142894, “Preparation of 5-aryl-3-alkylthio-l,2,4-triazoles and corresponding sulfones with antiinflammatory-analgesic activity” (Bioorg Med Chem, 2007):

Columns and labels:
Format in all cases: functional
Mus musculus [1] = assay: Inhibition of carrageenan-induced paw edema in Swiss albino mouse at 100 mg/kg, po after 90 mins relative to control; conditions: 1.5 h
Procedure, shortened: (§1)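 Oral dosing in 0.5% CMC; vehicle to controls. Then carrageenan (0.5 mg/25 ll, freshly suspended in 154 mM saline) injected into the right hind paw subplantar tissue; saline into the left paw. Right-left footpad thickness difference measured by dial gauge calliper every 90 min over 6 h. Inhibition % is relative to vehicle control. n = 6; mean ± SEM.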

Mus musculus [2] = assay: Inhibition of carrageenan-induced paw edema in Swiss albino mouse at 100 mg/kg, po after 360 mins relative to control; conditions: 6 h; procedure, shortened: as §1
Mus musculus [3] = assay: Antiinflammatory activity against carrageenan-induced paw edema in Swiss albino mouse assessed as swelling thickness at 10 mg/kg, po after 90 mins; procedure, shortened: as §1
Mus musculus [4] = assay: Antiinflammatory activity against carrageenan-induced paw edema in Swiss albino mouse assessed as swelling thickness at 100 mg/kg, po after 180 mins; procedure, shortened: as §1
Mus musculus [5] = assay: Inhibition of carrageenan-induced paw edema in Swiss albino mouse at 10 mg/kg, po after 90 mins relative to control; conditions: 1.5 h; procedure, shortened: as §1
Mus musculus [6] = assay: Inhibition of carrageenan-induced paw edema in Swiss albino mouse at 10 mg/kg, po after 270 mins relative to control; conditions: 4.5 h; procedure, shortened: as §1
Mus musculus [7] = assay: Inhibition of carrageenan-induced paw edema in Swiss albino mouse at 100 mg/kg, po after 270 mins relative to control; conditions: 4.5 h; procedure, shortened: as §1
Mus musculus [8] = assay: Antiinflammatory activity against carrageenan-induced paw edema in Swiss albino mouse assessed as swelling thickness at 100 mg/kg, po after 270 mins; procedure, shortened: as §1
Mus musculus [9] = assay: Inhibition of carrageenan-induced paw edema in Swiss albino mouse at 10 mg/kg, po after 180 mins relative to control; conditions: 3 h; procedure, shortened: as §1
Mus musculus [10] = assay: Inhibition of carrageenan-induced paw edema in Swiss albino mouse at 100 mg/kg, po after 180 mins relative to control; conditions: 3 h; procedure, shortened: as §1
Mus musculus [11] = assay: Antiinflammatory activity against carrageenan-induced paw edema in Swiss albino mouse assessed as swelling thickness at 10 mg/kg, po after 180 mins; procedure, shortened: as §1
Mus musculus [12] = assay: Antiinflammatory activity against carrageenan-induced paw edema in Swiss albino mouse assessed as swelling thickness at 10 mg/kg, po after 360 mins; procedure, shortened: as §1
Mus musculus [13] = assay: Antiinflammatory activity against carrageenan-induced paw edema in Swiss albino mouse assessed as swelling thickness at 100 mg/kg, po after 90 mins; procedure, shortened: as §1
Mus musculus [14] = assay: Antiinflammatory activity against carrageenan-induced paw edema in Swiss albino mouse assessed as swelling thickness at 100 mg/kg, po after 360 mins; procedure, shortened: as §1
Mus musculus [15] = assay: Antiinflammatory activity against carrageenan-induced paw edema in Swiss albino mouse assessed as swelling thickness at 10 mg/kg, po after 270 mins; procedure, shortened: as §1
Mus musculus [16] = assay: Inhibition of carrageenan-induced paw edema in Swiss albino mouse at 10 mg/kg, po after 360 mins relative to control; conditions: 6 h; procedure, shortened: as §1

Q: Which inhibition in vivo at 100 mg/kg (Mus musculus [1]) does the source give for `COc1ccc2c(c1)c(CC(=O)O)c(C)n2C(=O)c1ccc(Cl)cc1` [INDOMETHACIN] here?
A: 28.8%

Q: What about the inhibition in vivo at 100 mg/kg (Mus musculus [2]) of the same molecule?
A: 42.3%

Q: What about the Activity (Mus musculus [3]) of the same molecule?
A: 34.5 10^-2mm

Q: And the Activity (Mus musculus [4])?
A: 34.8 10^-2mm

Q: And the inhibition in vivo at 10 mg/kg (Mus musculus [5])?
A: 35.2%

Q: What about the inhibition in vivo at 10 mg/kg (Mus musculus [6]) of the same molecule?
A: 42.1%

Q: And the inhibition in vivo at 100 mg/kg (Mus musculus [7])?
A: 37.9%

Q: What about the Activity (Mus musculus [8]) of the same molecule?
A: 36.5 10^-2mm

Q: And the inhibition in vivo at 10 mg/kg (Mus musculus [9])?
A: 34.2%

Q: And the inhibition in vivo at 100 mg/kg (Mus musculus [10])?
A: 32.4%

Q: What about the Activity (Mus musculus [11]) of the same molecule?
A: 39.1 10^-2mm

Q: What about the Activity (Mus musculus [12]) of the same molecule?
A: 40.2 10^-2mm

Q: And the Activity (Mus musculus [13])?
A: 31.9 10^-2mm

Q: What about the Activity (Mus musculus [14]) of the same molecule?
A: 39.7 10^-2mm

Q: And the Activity (Mus musculus [15])?
A: 37.5 10^-2mm

Q: What about the inhibition in vivo at 10 mg/kg (Mus musculus [16]) of the same molecule?
A: 44.2%
